From PubChem BioAssay
MEKK2 WT-MEK5 = raises or lowers MEK5 binding to wildtype human MEKK2 PB1 domain; Q9Y2U5; bead flow cytometry, Alexa488-MEK5 binding to MEKK2 WT; actives lie on both sides; binding response (% of control), % at 10 µM; actives 1.1% (n = 290,000); AID 1531; in the data active = binding response below about 67% or above about 130%
UBC13 polyUb = blocks human UBC13 polyubiquitin chain formation; TR-FRET; inhibition, % at 20 µM; actives 0.47% (n = 330,000); in the data active = inhibition above about 45%, passing the limit was not always enough
Apaf-1 inh = human Apaf-1 inhibition; O14727; reconstituted apoptosome caspase-3 activity, DEVD-Rh110 fluorescence; inhibition, % at 20 µM; actives 0.71% (n = 330,000); active = inhibition of at least 40% at 20 µM;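 note: plate controls were DMSO wells for no effect and DEVD-CHO caspase inhibitor wells for full effect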
Target sequence (O14727 whole entry, looked up): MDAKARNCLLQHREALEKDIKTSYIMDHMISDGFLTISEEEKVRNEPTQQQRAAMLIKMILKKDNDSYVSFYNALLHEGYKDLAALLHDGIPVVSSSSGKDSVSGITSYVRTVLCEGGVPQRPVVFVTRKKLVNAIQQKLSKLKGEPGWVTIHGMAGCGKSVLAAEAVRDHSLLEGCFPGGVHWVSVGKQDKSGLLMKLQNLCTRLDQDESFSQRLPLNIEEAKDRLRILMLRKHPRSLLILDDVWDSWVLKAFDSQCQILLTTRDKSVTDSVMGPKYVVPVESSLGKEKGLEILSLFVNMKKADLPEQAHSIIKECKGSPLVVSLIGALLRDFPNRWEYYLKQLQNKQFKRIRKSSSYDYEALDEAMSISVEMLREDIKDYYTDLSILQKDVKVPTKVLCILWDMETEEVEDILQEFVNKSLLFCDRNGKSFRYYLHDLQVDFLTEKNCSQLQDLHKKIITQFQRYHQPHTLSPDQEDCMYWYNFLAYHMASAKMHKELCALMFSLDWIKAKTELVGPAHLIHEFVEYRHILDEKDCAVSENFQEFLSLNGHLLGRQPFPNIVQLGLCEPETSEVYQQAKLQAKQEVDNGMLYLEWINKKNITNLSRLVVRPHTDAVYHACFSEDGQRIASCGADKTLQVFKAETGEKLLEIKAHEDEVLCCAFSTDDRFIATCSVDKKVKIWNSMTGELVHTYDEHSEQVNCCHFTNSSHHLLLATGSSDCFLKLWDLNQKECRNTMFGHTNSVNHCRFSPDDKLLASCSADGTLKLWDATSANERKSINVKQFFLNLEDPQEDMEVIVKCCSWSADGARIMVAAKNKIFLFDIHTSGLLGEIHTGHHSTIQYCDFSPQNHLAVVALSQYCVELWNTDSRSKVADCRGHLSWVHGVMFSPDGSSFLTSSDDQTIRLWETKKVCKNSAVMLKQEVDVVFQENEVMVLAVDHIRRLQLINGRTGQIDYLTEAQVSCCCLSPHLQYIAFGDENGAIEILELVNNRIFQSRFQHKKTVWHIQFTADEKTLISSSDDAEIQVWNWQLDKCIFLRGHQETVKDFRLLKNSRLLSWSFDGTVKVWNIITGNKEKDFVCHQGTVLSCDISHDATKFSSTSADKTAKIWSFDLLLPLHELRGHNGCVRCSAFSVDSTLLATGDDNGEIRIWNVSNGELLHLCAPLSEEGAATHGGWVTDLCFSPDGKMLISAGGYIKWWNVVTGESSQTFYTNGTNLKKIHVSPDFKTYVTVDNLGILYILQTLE
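System: reconstituted apoptosome with Apaf-1, cytochrome c, caspase-9, procaspase-3, dATP; Signal: Rh110 fluorescence intensity; Schedule: 30 min compound preincubation, 50 min activation, room temperature; Reagent: cytochrome c trigger plus (Z-DEVD)2-Rh110 caspase-3 substrate.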
MEKK2 mut-MEK5 = signal of MEK5 binding to mutant human MEKK2 PB1 domain | bead flow cytometry, Alexa488-MEK5 binding to MEKK2 mutant | percent response, % at 10 µM | actives 0.35% (n = 290,000) | AID 1530; in the data active = percent response above about 24%, passing the limit was not always enough
MEKK3 PB1 HTS = modulators (inhibitors or enhancers) of MEK5 binding to human MEKK3 PB1 domain; actives 1.4% (n = 290,000); bead-based flow cytometry, Alexa488-MEK5 binding to MEKK3; actives lie on both sides; 0 = blocked by unlabeled MEK5, 100 = vehicle; Q99759; binding response (% of control), % at 10 µM;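 active = binding response more than 3 SD above or below the average of its plate-row segment, actives on both sides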;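 note: Alexa488 bead fluorescence after subtracting the streptavidin-only scavenger bead signal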
MEKK2wt confirm = raises or lowers MEK5 binding to wildtype human MEKK2, retest. actives 2.4% (n = 5,900). bead flow cytometry, Alexa488-MEK5 binding to MEKK2 WT; actives lie on both sides. shares compounds with MEKK3 PB1 HTS. binding response (% of control), % at 10 µM. AID 1892; in the data active = binding response below about 16% or above about 210%; inactive = in between
MEKK2mut-MEK5 = signal of MEK5 binding to mutant human MEKK2, retest. shares compounds with MEKK3 PB1 HTS. bead flow cytometry, Alexa488-MEK5 binding to MEKK2 mutant. percent response, % at 10 µM. actives 2% (n = 5,900). AID 1893; in the data active = percent response mostly above about 71%, no sharp cut-off; inactive = mostly below about 38%;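 note: higher means compound restores mutant binding toward wildtype level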
MEKK3 confirm = MEKK3-MEK5 PB1 inhibition, single concentration confirmation; shares compounds with MEKK3 PB1 HTS; bead flow cytometry, Alexa488-MEK5 binding to MEKK3; stronger effect = lower value; binding response (% of control), % at 10 µM; actives 1.8% (n = 5,900); AID 1894;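 active = binding response below 72% of control, or above a set upper limit, though filed actives all read lower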;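 note: 100% = DMSO only wells and 0% = binding blocked by excess unlabeled MEK5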
* = called active by the depositor; x = not tested or not shown; [ ] = another dose, or the depositor's remark. A selection: hits, their analogues and other compounds. The true share with any hit is near 2.9%.

SMILES	MEKK2 WT-MEK5	UBC13 polyUb	Apaf-1 inh	MEKK2 mut-MEK5	MEKK3 PB1 HTS	MEKK2wt confirm	MEKK2mut-MEK5	MEKK3 confirm
CC1CCCN(CCOCCSc2ccccc2)C1 (stereo not given)	103	-2	3	0	133*	101	-11	95
CCc1ccc2c(CN3CCN(S(=O)(=O)c4cccs4)CC3)cc(=O)oc2c1	100	6	23	1	135*	92	-8	98
COc1ccc(-c2nsc3c(N4CCN(S(=O)(=O)c5ccccc5F)CC4)ncnc23)cc1	80	11	-16	-14	71*[inhibitor]	101	-5	100
c1nc(NCC2(N3CCOCC3)CCCCC2)c2ccsc2n1	117	-6	-313	4	123*	106	7	108
COc1cc(OC)c2c(c1C(CCN1CCOCC1)c1ccc(N(C)C)cc1)OC(=O)CC2c1ccc(N(C)C)cc1 (stereo not given)	104	27	22	7	106	x	x	x
CCN1CC(CN(C)Cc2nc(-c3ccc(C(F)(F)F)cc3)oc2C)CC1=O (stereo not given)	95	-1	8	-2	97	x	x	x
CSc1cccc(NC(=O)C2CCN(S(=O)(=O)c3ccc4c(c3)NC(=O)CO4)CC2)c1	96	8	9	2	96	x	x	x
CCN1CCN(c2cc(N3CCc4ccccc4C3)c(F)cc2[N+](=O)[O-])CC1	151*	15	19	39	100	153	22	110
CN(CCO)C(=O)c1c(NC(=O)c2ccccc2)sc2c1CCCC2	101	4	-362	0	105	x	x	x
Oc1ccc(Cl)cc1CNc1cnc2ccccc2c1	108	22	-4	4	100	x	x	x
CC(C)C(OC(=O)C1=Cc2ccccc2OC1)C(=O)NC1CCCC1 (stereo not given)	109	3	0	3	131*	83	-8	96
CCCCn1c(N)c(N(CC(C)C)C(=O)c2ccc(N3C(=O)CCC3=O)cc2)c(=O)[nH]c1=O	x	-2	3	x	x	x	x	x
CCc1ccc(NC(=O)COC(=O)CCc2nc3cc(S(=O)(=O)N(CC)CC)ccc3n2C)cc1	109	-2	25	5	94	x	x	x
Cc1ccc(C(=O)N/N=C2\CCc3ccccc32)c(C)c1	110	8	-6	1	141*	107	0	105
CCOc1ccccc1N1CC(C(=O)N(CC)CC(=O)Nc2ccc3c(c2)OCCO3)CC1=O (stereo not given)	x	16	18	x	x	x	x	x
CCOC(=O)c1sc2cc([N+](=O)[O-])cc(SCC(C)C)c2c1N	16*	-34	-19	28*	103	112	6	101
COc1ccccc1-n1c(SCC(=O)N2CCOCC2)nc2ccccc2c1=O	95	-2	0	-7	99	x	x	x
O=C(Nc1ccc(C2=NCCN2)cc1)c1ccc(Cl)c(C(=O)Nc2ccc(C3=NCCN3)cc2)c1	144*	106*	32	34	66*[inhibitor]	130	12	102
C#CCOCCOCCOCCNc1nc(N2CCN(C(=O)[C@H]([C@@H](C)CC)n3cc([C@@H](N)CC(C)C)nn3)CC2)nc(N2CCN(C(=O)[C@H](Cc3ccc(O)cc3)n3cc([C@@H](N)CC(C)C)nn3)CC2)n1	150*	33	-5	35	112	150	30	108
Cc1nn2c(=O)cc(CSCC(=O)Nc3ccccc3Cl)nc2s1	101	-6	15	1	103	x	x	x
COc1ccc(/C=C2/C(=O)N(Cc3ccccc3)N=C2C)cc1	104	-4	14	3	128*	98	2	93
O=C(c1ccccc1)c1ccc(OCC(O)CN2CCCCC2)cc1 (stereo not given)	116	-2	0	11	107	x	x	x
Cc1[nH]c2ccccc2c1/C=N/NC(=S)NC(C)C	18*	17	-10	144*	98	105	4	96
COc1ccccc1-n1c(CNC(=O)c2cccc([N+](=O)[O-])c2C)n[nH]c1=S	36*[inhibitor]	4	4	-33	26*[inhibitor]	96	1	98
CCCNC(=O)NC(=O)COc1c(F)c(F)cc(F)c1F	98	4	-1	13	97	x	x	x
SMILES	MEKK2 WT-MEK5	UBC13 polyUb	Apaf-1 inh	MEKK2 mut-MEK5	MEKK3 PB1 HTS	MEKK2wt confirm	MEKK2mut-MEK5	MEKK3 confirm
Clc1ccc(CO/N=C2\CCCc3nonc32)cc1	109	-3	7	1	145*	101	-6	105
COc1ccc(CCN2CCCC(CN(C)Cc3cc(Cl)c(O)c(OC)c3)C2)cc1 (stereo not given)	135*	-2	-5	25*	112	132	24	107
O=C(Cn1nnc2ccccc21)N/N=C\c1cccs1	107	-11	11	11	103	x	x	x
COc1ccc(CNC(=S)Nc2ccc3nc(N4CCN(C)CC4)cc(C)c3c2)cc1	152*	1	-6	30	117	118	9	101
COC(=O)c1ccc(S(=O)(=O)N2Cc3ccccc3C2)cc1	117	-7	9	1	135*	101	8	102
O=C(COc1c(F)c(F)cc(F)c1F)NC(=O)NC1CCCC1	60	-8	16	-8	56*[inhibitor]	101	5	100
O=C1CCCN2N=C(SCC(=O)N3CCCCC3)SC2=N1	107	2	-17	-1	109	x	x	x
Cc1ccc(C(=O)NC(=S)NCC2CCCO2)cc1[N+](=O)[O-] (stereo not given)	102	-1	4	0	103	x	x	x
Clc1ccc(CN2CCN(c3ncccn3)CC2)cc1	107	1	-6	2	99	x	x	x
CSCCC(NC(=O)COc1ccccc1)C(=O)NCCOc1ccccc1 (stereo not given)	x	13	3	x	x	x	x	x
Cc1cc(C)cc(C(=O)Nc2ccc(N3CCN(S(C)(=O)=O)CC3)cc2)c1	82	6	-7	-10	91	x	x	x
CCOC(=O)c1c(-c2ccccc2)oc2ccc(OC(C)C(=O)O)cc12 (stereo not given)	105	15	-1	5	101	x	x	x
Cc1ccc(-c2nn(-c3ccccc3)cc2/C=C/C(=O)OCC(=O)NC2CC2)o1	116	20	18	5	131*	96	-7	89
CC(=O)[C@@H]1[C@@H]2C(=O)N(c3ccccc3F)C(=O)[C@@H]2[C@H]2c3ccccc3C=NN12	92	1	0	-10	93	x	x	x
Cc1ccc(OCC(O)Cn2c(=N)n(Cc3ccccc3)c3ccccc32)cc1 (stereo not given)	140*	19	2	6	106	120	8	99
